The values that follow come from paper PMC4222540 (Biochemistry, 2014).

Where a chain is given by its changes, count along the chain named. In names and notes the source's numbering stands. Read-outs that look alike come from different tables or passages of the source.

The target in data set [1] is T1, cPAH D139N (Chromobacterium violaceum, UniProt P30967, D139N).
T1 sequence (P30967 1-297 D139N): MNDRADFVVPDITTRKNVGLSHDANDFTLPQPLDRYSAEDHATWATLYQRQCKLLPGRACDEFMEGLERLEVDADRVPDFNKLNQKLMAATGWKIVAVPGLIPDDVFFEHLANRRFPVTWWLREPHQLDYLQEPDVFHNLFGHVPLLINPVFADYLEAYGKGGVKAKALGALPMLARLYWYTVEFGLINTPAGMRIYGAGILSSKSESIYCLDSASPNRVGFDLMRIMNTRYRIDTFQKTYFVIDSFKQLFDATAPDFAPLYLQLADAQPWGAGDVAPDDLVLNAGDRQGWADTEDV
In words: Steady-state kinetics of phenylalanine hydroxylation. Format: biochemical.

Data set [2] concerns the target T2, cPAH D139A (Chromobacterium violaceum, UniProt P30967, D139A).
T2 sequence (P30967 1-297 D139A): T1 sequence (P30967 1-297 D139N) with N139A
The description is as above. It counts as biochemical.

Data set [3] has as its target T3, cPAH D139E (Chromobacterium violaceum, UniProt P30967, D139E).
T3 sequence (P30967 1-297 D139E): T1 sequence (P30967 1-297 D139N) with N139E
The data set is described as above. It counts as biochemical.

The target in data set [4] is T3, cPAH D139E. Briefly: ITC, Fe. It counts as binding. In a few lines: (§1)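 Untagged cPAH (wild type or Asp139 point mutant), expressed from pET3a and purified by anion-exchange and size-exclusion chromatography, in apo form. Anaerobic ITC under argon at 25 °C: 500 μM ferrous ammonium sulfate in dialysis buffer with 2.5 mM TCEP titrated into 50 μM protein containing 2.5 mM TCEP. 18 injections of 2 μL, 180 s apart.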
On the technique in general: In ITC the heat of successive injections is recorded.

The target in data set [5] is T4, cPAH D139K (Chromobacterium violaceum, UniProt P30967, D139K).
T4 sequence (P30967 1-297 D139K): T1 sequence (P30967 1-297 D139N) with N139K
In words: ITC, Fe. It counts as binding. A digest of the protocol:
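Untagged apo cPAH D139K, purified by anion-exchange and size-exclusion chromatography. Anaerobic ITC under argon at 25 °C with 2.5 mM TCEP in titrant and in 50 μM protein. FeSO4 titrated at 10-fold excess (500 μM) and again at 20-fold excess over protein. 18 injections of 2 μL, 180 s apart.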

The target of data set [6] is T1, cPAH D139N. Briefly: ITC, Fe. Format: binding. The conditions noted are these: anaerobic, 25 °C, 2.5 mM TCEP. A digest of the protocol:
as §1

For data set [7], the target named is T2, cPAH D139A. In words: ITC, Fe. It counts as binding. A digest of the protocol:
as §1

In data set [8] the target is T5, wild-type cPAH (Chromobacterium violaceum, UniProt P30967).
T5 sequence (P30967 1-297): T1 sequence (P30967 1-297 D139N) with N139D
Briefly: ITC, Fe. Format: binding. The conditions noted are these: anaerobic, 25 °C, 2.5 mM TCEP. A digest of the protocol: as §1

Data set [9] deals with T2, cPAH D139A. In words: ITC, L-Phe binding to iron-reconstituted enzyme with excess BH4.
Data set [10] has as its target T4, cPAH D139K. The data set is described as above.
The target in data set [11] is T5, wild-type cPAH. The note with it: cited from earlier work.
Data set [12] has as its target T3, cPAH D139E. Briefly: ITC, L-Phe binding to iron-reconstituted enzyme with excess BH4.
In data set [13] the target is T1, cPAH D139N. The description is as above.
Data set [14] is described as follows: Steady-state kinetics: turnover. It counts as biochemical, Chromobacterium violaceum. The note with it: for fold lower kcat relative to wild-type cPAH / kcat: enzyme variant as labelled; for kcat: DMPH4 cofactor, 20 °C, pH 7.4. In a few lines:
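Phenylalanine hydroxylation followed by tyrosine formation at 275 nm (ε275 = 1405 L mol−1 cm−1) at 20 ± 1 °C. Enzyme ranged from 1 μM (wild type) to 30 μM (D139A), with 5-fold molar excess of ferrous ammonium sulfate, 5 mM DTT and 1000 units/mL catalase in 0.1 M O2-saturated Na-HEPES, pH 7.4. DMPH4 was varied at 1 mM Phe, and Phe was varied at 350 μM DMPH4. Triplicates were fit to Michaelis–Menten and reported as mean ± SD of three independent experiments.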

The mark [15] stands for this setting: read-out: KM (DMPH), DMPH4 varied at saturated Phe (1 mM), 20 °C, pH 7.4.
Where [16] appears, read: 20-fold excess of FeSO4, anaerobic, 25 °C, 2.5 mM TCEP.
[17] abbreviates: D139A, 1 mM Phe into 50 μM protein, 50 μM FeSO4, 200 μM BH4, anaerobic, 25 °C.
The mark [18] stands for this setting: D139K, 1 mM Phe into 50 μM protein, 50 μM FeSO4, 200 μM BH4, anaerobic, 25 °C.
Setting [19] is: D139E, 1 mM Phe into 50 μM protein, 50 μM FeSO4, 200 μM BH4, anaerobic, 25 °C.
Where [20] appears, read: D139N, 1 mM Phe into 50 μM protein, 50 μM FeSO4, 200 μM BH4, anaerobic, 25 °C.

For the molecule `CC1Nc2nc(N)[nH]c(=O)c2NC1C` (stereo not shown) [DMPH, 6,7-dimethyl-5,6,7,8-tetrahydropterine], the Km – broadly, the substrate concentration at which the rate is half of its maximum – in data set [1] (setting [15]) was determined as 262 ± 41 µM; in data set [2] (setting [15]), 254 ± 47 µM; in data set [3] (setting [15]) it was 236 ± 38 µM.
Turning to `O=S(=O)([O-])[O-].O=S(=O)([O-])[O-].[Fe+2].[NH4+].[NH4+]` [Fe(II), ferrous ammonium sulfate], the figures for the “fold increase in Kd for iron vs wild type” value in [4] and in [7] were around 4 fold and around 6 fold, respectively. Moreover, the Kd (in general, a measure of binding affinity in units of concentration) in [4] (anaerobic, 25 °C, 2.5 mM TCEP) is 479 ± 170 nM; in data set [5] (setting [16]), 76.5 ± 0.7 µM; in data set [6], 139 ± 60 nM; in [7] (anaerobic, 25 °C, 2.5 mM TCEP), 944 ± 170 nM; in data set [8] it was 151 ± 30 nM. The “N (ITC stoichiometry)” value stood at 0.8 in [4] (anaerobic, 25 °C, 2.5 mM TCEP); 1 in data set [5] (setting [16]); 0.7 in [6]; 0.9 in data set [7] (anaerobic, 25 °C, 2.5 mM TCEP); 0.8 in data set [8]. In addition, the ΔH entry is reported as “–1.5 ± 0.1 kcal mol^–1” in [4] (anaerobic, 25 °C, 2.5 mM TCEP); 1.4 ± 0.6 kcal mol^–1 in [5] (setting [16]); “–4.5 ± 0.3 kcal mol^–1” in [6]; “–2.5 ± 0.1 kcal mol^–1” in data set [7] (anaerobic, 25 °C, 2.5 mM TCEP); “–4.0 ± 0.1 kcal mol^–1” in [8]. The ΔS in data set [4] (anaerobic, 25 °C, 2.5 mM TCEP) was 24 cal mol^–1; in [5] (setting [16]), 23 cal mol^–1; in [6], 16 cal mol^–1; in data set [7] (anaerobic, 25 °C, 2.5 mM TCEP), 19 cal mol^–1; in [8], 18 cal mol^–1. The “fold reduction in binding affinity for iron vs wild type” value in data set [5] is listed as around 500 fold. In data set [5] (10-fold excess of FeSO4 (500 µM)), the “iron binding (ITC isotherm)” value is “no binding was observed”.
On to `N[C@@H](Cc1ccccc1)C(=O)O` [L-Phe, phenylalanine], for which the Kd in data set [9] is 39 ± 12 µM; in [10], 31 ± 5 µM; in data set [11] it was 37 ± 0.3 µM; in data set [12], 55 ± 18 µM; in data set [13], 37 ± 3.7 µM. In addition, the “N (ITC stoichiometry)” value in data set [9] (setting [17]) is 1; in [10] (setting [18]), 0.8; in data set [11], 0.8; in data set [12] (setting [19]) it was 0.6; in data set [13] (setting [20]), 0.9. The ΔH entry was “–10.5 ± 1.9 kcal mol^–1” in data set [9] (setting [17]); “–9.4 ± 1.3 kcal mol^–1” in [10] (setting [18]); “–7.9 ± 0.8 kcal mol^–1” in [11]; “–13.2 ± 6.0 kcal mol^–1” in data set [12] (setting [19]); “–8.5 ± 0.7 kcal mol^–1” in [13] (setting [20]). Further, the ΔS result is recorded as “–15 cal mol^–1” in [9] (setting [17]); “–11 cal mol^–1” in data set [10] (setting [18]); “–6 cal mol^–1” in data set [11]; “–25 cal mol^–1” in [12] (setting [19]); “–8 cal mol^–1” in [13] (setting [20]). Besides, the “fold decrease in kcat/KM for phenylalanine vs wild type” value turned out to be 17 fold in data set [1], 81 fold in [2] and 7 fold in data set [3].

B1: D139N (protein, UniProt P30967 1-297, looked up, variant D139N)
Phenylalanine-4-hydroxylase: T1 sequence (P30967 1-297 D139N)
As for B1, in data set [14], the “fold lower kcat relative to wild-type cPAH” value was around 16 fold and the kcat is listed as 1.2 ± 0.1 s^–1.

B2: D139A (protein, UniProt P30967 1-297, looked up, variant D139A)
Phenylalanine-4-hydroxylase: T1 sequence (P30967 1-297 D139N) with N139A
With B2, in data set [14], the “fold lower kcat relative to wild-type cPAH” value is around 100 fold and the kcat came out at 0.19 ± 0.01 s^–1.

B3: D139K (protein, UniProt P30967 1-297, looked up, variant D139K)
Phenylalanine-4-hydroxylase: T1 sequence (P30967 1-297 D139N) with N139K
Turning to B3, the “catalytic activity (hydroxylation of phenylalanine to tyrosine)” value in data set [14] (nonenzymatic amounts of protein required for minimal tyrosine formation) is “inactive”.

B4: D139E (protein, UniProt P30967 1-297, looked up, variant D139E)
Phenylalanine-4-hydroxylase: T1 sequence (P30967 1-297 D139N) with N139E
Take B4: in [14], the “fold lower kcat relative to wild-type cPAH” value amounted to 10 fold and the kcat is 1.9 ± 0.1 s^–1.

B5: wild type: wild-type phenylalanine hydroxylase from Chromobacterium violaceum (cPAH) (protein, UniProt P30967 1-297, looked up)
Phenylalanine-4-hydroxylase: T1 sequence (P30967 1-297 D139N) with N139D
As to B5, the kcat in [14] amounted to 18.6 ± 0.1 s^–1.
